Most compounds without a hit are left out; they make up all but 1.7% or so of the library.
STEP block: inhibitors of human striatal-enriched phosphatase STEP | P54829 | recombinant STEP, OMFP fluorogenic substrate, fluorescence | inhibition, % at 20 µM | 360,000 tested, 0.25% active | AID 588621;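 active = inhibition at 20 µM, scaled per plate between control wells, above about 37%, limit read from the data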;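 also: 0% = DMSO with enzyme and substrate and 100% = substrate only without enzyme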
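Test system: STEP tyrosine phosphatase / Reagent: OMFP at 25 µM / Doses: 20 µM, 1% DMSO / Read-out: percent inhibition scaled to no-enzyme and uninhibited-enzyme controls, plate-pattern corrected / Detection: FITC-channel fluorescence of OMFP product / Medium: Bis-Tris buffer pH 6.0, 2.5 mM DTT, 0.005% Tween 20 / Schedule: 20 min at room temperature, dark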
Scp-1 inhibitor: blocks human Scp-1 phosphatase activity | Q9GZU7 | AID 493091 | 340,000 tested, 0.88% active | Recombinant Scp1, phosphopeptide, malachite green phosphate absorbance | inhibition, % at 20 µM;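 active = inhibition above about 50% at 20 µM, limit read from the data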;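 also: plate controls were DMSO wells with enzyme for no effect and wells lacking enzyme for full effect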
Target sequence (Q9GZU7 76-261 limits assumed): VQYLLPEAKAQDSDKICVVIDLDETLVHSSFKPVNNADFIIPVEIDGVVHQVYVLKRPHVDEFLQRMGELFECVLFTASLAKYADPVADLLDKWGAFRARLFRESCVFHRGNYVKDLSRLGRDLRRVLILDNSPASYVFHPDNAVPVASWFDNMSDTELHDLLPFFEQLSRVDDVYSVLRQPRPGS
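Test system: SCP-1 catalytic domain; Buffer or medium: Acidic Tris acetate buffer with magnesium and detergent; Also added: Phosphorylated 17-residue peptide substrate; Compound: single 20 µM dose, 1% DMSO; Schedule: enzyme reaction 45 min at room temperature, colour 5 min, stabilisation 30 min; Signal: Phosphate-binding colour reagent, absorbance read at 630 nm.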
SUMO1-SIM PPI: SUMO1-SIM interaction modulation. P63165. SUMO1 binding to a labelled peptide, TR-FRET, 1 h. 360,000 tested, 0.33% active. inhibition, % at 20 µM; in the data active = inhibition above about 37%
Target sequence (P63165 whole entry, looked up): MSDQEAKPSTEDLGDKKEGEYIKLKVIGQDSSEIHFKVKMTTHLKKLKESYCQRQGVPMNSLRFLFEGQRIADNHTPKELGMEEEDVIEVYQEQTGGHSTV
DNMT1 block: DNMT1 (human) enzyme inhibition | DNMT1 molecular beacon, Hinp1I cleavage, fluorescence | inhibition (reported as % activation of signal), % at 10 µM | 360,000 tested, 0.83% active | AID 588458; in the data active = inhibition above about 50%
LMPTP inh: blocks human LMPTP phosphatase | recombinant LMPTP-A, OMFP fluorogenic substrate, fluorescence intensity | inhibition, % at 20 µM | 360,000 tested, 0.22% active;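 active = compounds that cut the enzyme signal by at least half of the control window in the single-dose screen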;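 also: plate controls were DMSO wells with enzyme plus substrate for no effect and substrate without enzyme for full effect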
Target sequence (P24666 whole entry, looked up): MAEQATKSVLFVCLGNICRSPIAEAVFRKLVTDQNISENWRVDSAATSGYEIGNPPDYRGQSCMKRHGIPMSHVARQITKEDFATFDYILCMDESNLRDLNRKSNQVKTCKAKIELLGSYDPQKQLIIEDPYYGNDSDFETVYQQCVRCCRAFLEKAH
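Test system: LMPTP-A phosphatase enzyme. Amount: LMPTP-A at 0.625 nM final in the reaction. Reagent: OMFP substrate, 400 µM final. Times: 50 min at room temperature. Signal: endpoint fluorescence intensity from OMFP dephosphorylation. Read-out basis: % inhibition. Benchmarks: no-enzyme and uninhibited controls.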
Scp1 confirm: confirmation of human Scp-1 phosphatase inhibitors. recombinant SCP-1 catalytic domain, phosphate release, malachite green absorbance. 2,500 tested, 61% active. inhibition, % at 20 µM. shares compounds with Scp-1 inhibitor;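 also: plate controls were DMSO with enzyme for no effect and buffer wells lacking enzyme for full effect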
MG interference: counter-screen for Scp-1 inhibitors: colorimetric interference | 2,500 tested, under 10 active | Colorimetric interference counterscreen, malachite green absorbance 630 nm | shares compounds with Scp-1 inhibitor | AID 540313 | apparent inhibition (interference), % at 20 µM;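 also: compounds added after enzyme reaction finished so only phosphate colour detection is probed; plate controls were DMSO wells with completed Scp-1 reaction for no effect and substrate wells lacking enzyme for full effect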
Scp1 DSF: validation of human Scp-1 inhibitors by thermal shift binding | AID 540329 | shares compounds with Scp-1 inhibitor | Recombinant SCP1, Sypro Orange thermal shift Tm | 1,500 tested, 25% active | thermal shift relative to vanadate control, % at 40 µM;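 active = substances whose mean melting-temperature shift, as a percentage of the reference inhibitor's shift, reaches about 5.3%, limit read from the data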;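 also: 0% = Tm of DMSO wells and 100% = Tm with sodium orthovanadate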
Starred values were filed as active, the others as inactive; nt = no result shown; ! = not confirmed by another sample.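 The calls were made as follows, unless noted: active = inhibition of at least 30% at 20 µM; inactive = the rest.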

SMILES	STEP block	Scp-1 inhibitor	SUMO1-SIM PPI	DNMT1 block	LMPTP inh	Scp1 confirm	MG interference	others
Nc1cc(=O)[nH]c(SCC(=O)Nc2cc(Cl)cc(Cl)c2)n1	-1	-11	2	-7	-1	-6	-3
Cc1cc2c(SCC(=O)Nc3cccc(O)c3)ncnc2s1	10	70*	22	70*	32	59*	-15	Scp1 DSF=13*
CCC(=O)Nc1ccc2c(c1)Cc1cc([N+](=O)[O-])ccc1-2	-3	-5	-66	-4	-1	nt	nt
O=C(CSc1ccc2nnc(-c3ccccc3)n2n1)NCc1ccco1	11	55*	3	2	0	17	-24
Cn1c(=O)c(=O)n(C)c2cc(S(=O)(=O)N3CCCC3C(=O)Nc3ccccc3F)ccc21 (stereo not drawn)	0	0	-1	0	0	-7	-7
CC(C)C(C(=O)O)N1C(=O)/C(=C/c2cccn2C)SC1=S (stereo not drawn)	1	-10	-29	10	5	nt	nt
O=c1cc(-c2ccccc2Cl)oc2ccc([N+](=O)[O-])c(O)c12	2	4	-2	6	13	nt	nt
O=C(O)c1cccc(-c2ccc(/C=N/Nc3ccc([N+](=O)[O-])cc3)o2)c1	-8	3	-23	-8	11	nt	nt
COc1cc(/C=N/NC(=O)CC2C(=O)NN=C2C)ccc1O (stereo not drawn)	0	-16	-2	-4	-3	-19	-18
CC(=O)c1cccc(NC(=O)COc2cc3oc(=O)c(CC(C)O)c(C)c3cc2Cl)c1 (stereo not drawn)	-1	51*	-6	9	3	46*	-13	Scp1 DSF=-20
COc1ccc(NC(=O)N(C)C[C@H]2Oc3ccc(NS(=O)(=O)c4c(C)noc4C)cc3C(=O)N([C@H](C)CO)C[C@@H]2C)cc1	-2	58*	2	12	-1	10	-17
CC(=O)N1CCC(N(CCN2CCOCC2)C(=S)Nc2ccc(C)cc2C)CC1	6	-2	5	4	1	nt	nt
CC(C)c1ccc(Nc2nnc(SCC(=O)NCC3CCCO3)s2)cc1 (stereo not drawn)	-1	0	5	-2	2	nt	nt
Cc1cc(C(=O)N/N=C/c2cc(Br)ccc2OC(=O)c2ccccc2)n[nH]1	5	94*	-1	15	33	64*	-5	Scp1 DSF=-3
O=C1/C(=C\c2cccc([N+](=O)[O-])c2O)SC(=S)N1Cc1ccccc1	6	73*	23	8	9	16	-25
CSc1nnc(-c2ccc(NC(=O)CCc3ccccc3)cc2)n1C	-4	102*	1	8	-2	-5	-16
O=C(CCCCCCCCC(=O)N/N=C/c1ccco1)N/N=C/c1ccco1	2	51*	1	9	0	68*	-11	Scp1 DSF=-7
Cc1cc(CNC(=O)COC(=O)C2CC3CCCC(C2)C3=O)cc(C)c1O (stereo not drawn)	-2	-5	4	0	-2	nt	nt
O=C(/C=C/c1ccco1)N1CCN(S(=O)(=O)c2cccs2)CC1	3	58*	-3	10	7	47*	-4	Scp1 DSF=1
O=C1c2ccccc2NC(c2ccc(Br)s2)N1O (stereo not drawn)	nt	-4	nt	nt	nt	nt	nt
CCOC(=O)N1CCN(c2ccc(S(=O)(=O)N3CCOCC3)cn2)CC1	4	80*	-2	1	-1	-12	-16
O=C(N/N=C/c1cc2c(cc1Br)OCO2)c1cc2ccccc2o1	2	58*	4	0	3	25	-3
Cc1nn(C)c(Cl)c1S(=O)(=O)N1CCC(CO)(CCc2ccccc2)CC1	2	81*	1	-6	-1	-14	-16
O=C(CNS(=O)(=O)c1ccc(Br)cc1Cl)OCC(=O)N1CCCC1=O	-1	3	0	5	-2	-11	-14
Cc1nc(C(F)(F)F)ccc1C(=O)N1CCC1(C)C(=O)NS(=O)(=O)c1ccc(C(C)(C)C)cc1 (stereo not drawn)	-1	nt	3	1	-1	nt	nt
SMILES	STEP block	Scp-1 inhibitor	SUMO1-SIM PPI	DNMT1 block	LMPTP inh	Scp1 confirm	MG interference	others
CC(/C=C/c1ccccc1F)=N\NC(=O)c1ccccc1	-1	-9	-16	2	0	nt	nt
CCCS(=O)(=O)NC(=O)C1(C)CCCN(C(=O)/C=C/c2ccccc2)C1 (stereo not drawn)	-1	nt	-2	-1	0	nt	nt
Cc1ccc(CN2C(=O)N/C(=C/c3ccc(-c4ccc(C(=O)O)cc4)o3)C2=O)cc1	7	59*	39*	42	4	48*	-11	Scp1 DSF=4
CCOC(=O)c1cnc2nc(NCc3ccc(OC)c(OC)c3)[nH]n2c1=O	23	54*	9	2	11	31*	-8	Scp1 DSF=1
C[n+]1ccccc1/C=N/O	1	52*!	-5	0	-3	4	-15
Cc1ccc(/C=N/Nc2cc(C)nc(NCc3ccccc3)n2)cc1	11	-11	0	-8	9	nt	nt
CCCc1cc(=O)n2[nH]c(NCc3ccc(OC)c(OC)c3)nc2n1	-2	-9	0	-5	1	nt	nt
Nc1nc(-c2ccccc2)c(-c2ccc([N+](=O)[O-])cc2)s1	1	-1	-18	-2	1	nt	nt
CCCc1c(C(=O)N/N=C/c2ccc(C)s2)nnn1-c1nonc1N	12	61*	-2	25	29	27	-7
Cc1ccc(S(=O)(=O)CCNC(=O)Cc2ccc(Cl)cc2)cc1	-1	3	-6	-1	1	nt	nt
Cc1ccc2nc(SCC(=O)Nc3ccc(F)cc3)nc(=O)n2c1	-2	-3	-3	-2	-2	nt	nt
O=c1nc2n(c3ncccc13)CCCCC2	-4	-5	-6	-4	-1	nt	nt
COc1ccc(-c2nc(CSCC(=O)NC3CCN(Cc4ccccc4)CC3)c(C)o2)cc1OC	-3	-9	-1	1	-3	nt	nt
N/C(=N\OC(=O)CN1C(=O)c2ccccc2C1=O)c1ccc(Br)cc1	8	-24	-5	-2	1	nt	nt
CCc1ccccc1NC(=O)CCS(=O)(=O)c1ccc(OC)cc1	9	55*	14	45	0	48*	-13	Scp1 DSF=-7
COc1ccccc1NCCC(=O)O	5	-2	-4	1	-1	nt	nt
CCOC(=O)C(=O)Cc1cccnn1	3	75*	43*	66*	6	44*	-23	Scp1 DSF=12*
O=C(COC(=O)c1cccnc1Cl)NCc1ccco1	0	92*	10	1	-1	70*	-10	Scp1 DSF=-11

Source: PubChem BioAssay
